Measurements reported in ChEMBL document CHEMBL1155231, “Fluoro-pegylated chalcones as positron emission tomography probes for in vivo imaging of beta-amyloid plaques in Alzheimer's disease” (J Med Chem, 2009).
Values belong to the molecule of their own block, whether it stands above or below them. The source made the active and inactive calls. The rule behind the calls is not given here.

Tests used:
[1] = Displacement of [125I]DMIC from amyloid beta (1 to 42) peptide
How it was run: (§1)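 Aβ(1-42) aggregated at 0.25 mg/mL in 10 mM sodium phosphate, 1 mM EDTA, pH 7.4, 37 °C for 42 h with gentle constant shaking. Competition against [125I]DMIC. Bound and free separated by GF/B filtration, filter radioactivity read by γ counter. IC50 from displacement curves of three independent experiments, Ki by Cheng-Prusoff.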

[2] = system: Blood; experiment: Biodistribution in normal ddY mouse blood at 3.7 MBq, iv after 2 mins; format: ADME, organism-based; settings: in vivo
How it was run: (§2)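 Tracer (3.7 MBq) in 100 μL saline with 10% EtOH and 1 mg/mL ascorbic acid, injected into tail vein of 5-week-old ddY mice (22-25 g). Groups of five killed at each time; organs removed, weighed, radioactivity γ-counted and expressed as % injected dose per gram, mean ± SD of 4-5 mice.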

[3] = system: Blood; experiment: Biodistribution in normal ddY mouse blood at 3.7 MBq, iv after 10 mins; format: ADME, organism-based; settings: in vivo; how it was run: as §2
[4] = system: Blood; experiment: Biodistribution in normal ddY mouse blood at 3.7 MBq, iv after 30 mins; format: ADME, organism-based; settings: in vivo, 0.5 h; how it was run: as §2
[5] = system: Blood; experiment: Biodistribution in normal ddY mouse blood at 3.7 MBq, iv after 60 mins; format: ADME, organism-based; settings: in vivo, 1 h; how it was run: as §2
[6] = system: Brain; experiment: Biodistribution in normal ddY mouse brain at 3.7 MBq, iv after 2 mins; format: ADME, organism-based; settings: in vivo; how it was run: as §2
[7] = system: Brain; experiment: Biodistribution in normal ddY mouse brain at 3.7 MBq, iv after 10 mins; format: ADME, organism-based; settings: in vivo; how it was run: as §2
[8] = system: Brain; experiment: Biodistribution in normal ddY mouse brain at 3.7 MBq, iv after 30 mins; format: ADME, organism-based; settings: in vivo, 0.5 h; how it was run: as §2
[9] = system: Brain; experiment: Biodistribution in normal ddY mouse brain at 3.7 MBq, iv after 60 mins; format: ADME, organism-based; settings: in vivo, 1 h; how it was run: as §2
[10] = system: Bone; experiment: Biodistribution in normal ddY mouse bone at 3.7 MBq, iv after 2 mins; format: ADME, organism-based, Bone element; settings: in vivo; how it was run: as §2
[11] = system: Bone; experiment: Biodistribution in normal ddY mouse bone at 3.7 MBq, iv after 10 mins; format: ADME, organism-based, Bone element; settings: in vivo; how it was run: as §2
[12] = system: Bone; experiment: Biodistribution in normal ddY mouse bone at 3.7 MBq, iv after 30 mins; format: ADME, organism-based, Bone element; settings: in vivo, 0.5 h; how it was run: as §2
[13] = system: Bone; experiment: Biodistribution in normal ddY mouse bone at 3.7 MBq, iv after 60 mins; format: ADME, organism-based, Bone element; settings: in vivo, 1 h; how it was run: as §2
[14] = Binding affinity to amyloid beta (1 to 42) peptide; how it was run: as §1
[15] = system: Amyloid-beta precursor protein (Homo sapiens), P05067 [K670N,M671L]; experiment: Binding affinity to human recombinant APP695 K670N and M671L Swedish double mutant plaques expressed in Tg2576 mouse brain at 100 uM after 10 mins by amyloid beta-protein immunohistostaining
How it was run: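 Female Tg2576 and age-matched wild-type mice, 20 months old; brains frozen on dry ice, cut into 10 μm serial sections. Slides incubated 10 min with 100 μM compound in 50% EtOH, washed twice 3 min in 50% EtOH, fluorescence read with excitation 450-490 nm and 520 nm long-pass. Adjacent sections immunostained for Aβ with DAB.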

[16] = molecular target: Amyloid-beta precursor protein (Homo sapiens) (UniProt P05067); experiment: Binding affinity to beta amyloid plaques in human Alzheimer's disease patient brain at 54 uCi/200 uL by autoradiography; settings: tested as the 18F-labelled form

Structure (SMILES): CNc1ccc(/C=C/C(=O)c2ccc(OCCF)cc2)cc1
- Ki [1]: 197 nM

Structure (SMILES): CN(C)c1ccc(/C=C/C(=O)c2ccc(OCCOCCOCC[18F])cc2)cc1
- Drug uptake [2]: 2.09 % ID/g
- Drug uptake [3]: 1.94 % ID/g
- Drug uptake [4]: 2.35 % ID/g
- Drug uptake [5]: 1.87 % ID/g
- Drug uptake [6]: 3.48 % ID/g
- Drug uptake [7]: 1.52 % ID/g
- Drug uptake [8]: 1.08 % ID/g
- Drug uptake [9]: 1.07 % ID/g
- Drug uptake [10]: 1.8 % ID/g
- Drug uptake [11]: 1.76 % ID/g
- Drug uptake [12]: 2.98 % ID/g
- Drug uptake [13]: 3.58 % ID/g

Structure (SMILES): CN(C)c1ccc(/C=C/C(=O)c2ccc(F)cc2)cc1
- Ki [1]: 49.8 nM

Structure (SMILES): CNc1ccc(/C=C/c2ccc(OCCOCCOCC[18F])cc2)cc1 [FLORBETABEN F18]
- Ki [14]: 6.7 nM

Structure (SMILES): CN(C)c1ccc(/C=C/C(=O)c2ccc(OCCOCCOCCF)cc2)cc1
- Ki [1]: 38.9 nM
- Activity [15]: Active
- Activity [16]: Active

Structure (SMILES): CN([11CH3])c1ccc(/C=C/C(=O)c2ccc(F)cc2)cc1
- Drug uptake [2]: 2.61 % ID/g
- Drug uptake [3]: 1.6 % ID/g
- Drug uptake [4]: 0.39 % ID/g
- Drug uptake [5]: 1.4 % ID/g
- Drug uptake [6]: 3.68 % ID/g
- Drug uptake [7]: 1.53 % ID/g
- Drug uptake [8]: 1.04 % ID/g
- Drug uptake [9]: 1.04 % ID/g

Structure (SMILES): CNc1ccc(/C=C/C(=O)c2ccc(F)cc2)cc1
- Ki [1]: 234 nM

Structure (SMILES): CN([11CH3])c1ccc(/C=C/C(=O)c2ccc(OCCF)cc2)cc1
- Drug uptake [2]: 3.65 % ID/g
- Drug uptake [3]: 2.73 % ID/g
- Drug uptake [4]: 2.12 % ID/g
- Drug uptake [5]: 2.22 % ID/g
- Drug uptake [6]: 6.01 % ID/g
- Drug uptake [7]: 3.24 % ID/g
- Drug uptake [8]: 2.57 % ID/g
- Drug uptake [9]: 2.26 % ID/g

Structure (SMILES): CN(C)c1ccc(-c2cn3cc(I)ccc3n2)cc1
- Ki [1]: 28 nM

Structure (SMILES): CN(C)c1ccc(/C=C/C(=O)c2ccc(OCCF)cc2)cc1
- Ki [1]: 45.7 nM

Structure (SMILES): CN([11CH3])c1ccc(/C=C/C(=O)c2ccc(OCCOCCOCCF)cc2)cc1
- Drug uptake [2]: 2.44 % ID/g
- Drug uptake [3]: 1.52 % ID/g
- Drug uptake [4]: 1.01 % ID/g
- Drug uptake [5]: 0.68 % ID/g
- Drug uptake [6]: 4.31 % ID/g
- Drug uptake [7]: 1.38 % ID/g
- Drug uptake [8]: 0.64 % ID/g
- Drug uptake [9]: 0.35 % ID/g

Structure (SMILES): Nc1ccc(/C=C/C(=O)c2ccc(F)cc2)cc1
- Ki [1]: 663 nM

Structure (SMILES): CN(C)c1ccc(/C=C/C(=O)c2ccc(I)cc2)cc1
- Ki [1]: 13.1 nM

Second part, the molecule after the results:

- Ki [1]: 471 nM
Structure (SMILES): CNc1ccc(/C=C/C(=O)c2ccc(OCCOCCOCCF)cc2)cc1

- Drug uptake [2]: 3.48 % ID/g
- Drug uptake [3]: 2.28 % ID/g
- Drug uptake [4]: 2.54 % ID/g
- Drug uptake [5]: 1.44 % ID/g
- Drug uptake [6]: 4.73 % ID/g
- Drug uptake [7]: 2.23 % ID/g
- Drug uptake [8]: 1.14 % ID/g
- Drug uptake [9]: 1 % ID/g
Structure (SMILES): CN([11CH3])c1ccc(/C=C/C(=O)c2ccc(OCCOCCF)cc2)cc1

- Ki [1]: 679 nM
Structure (SMILES): Nc1ccc(/C=C/C(=O)c2ccc(OCCF)cc2)cc1

- Ki [1]: 216 nM
Structure (SMILES): CNc1ccc(/C=C/C(=O)c2ccc(OCCOCCF)cc2)cc1

- Ki [1]: 790 nM
Structure (SMILES): Nc1ccc(/C=C/C(=O)c2ccc(OCCOCCOCCF)cc2)cc1

- Ki [1]: 1050 nM
Structure (SMILES): Nc1ccc(/C=C/C(=O)c2ccc(OCCOCCF)cc2)cc1

- Ki [1]: 20 nM
Structure (SMILES): CN(C)c1ccc(/C=C/C(=O)c2ccc(OCCOCCF)cc2)cc1
